Only some compounds are listed: those with a hit (about 3.4% of all), similar ones and a draw of the others.
UCH37 inh: human UCH37 deubiquitinating enzyme inhibition | AID 588478 | purified proteasome/UCH37, Ub-AMC cleavage fluorescence | 0.33% of 330,000 active | inhibition, % (no concentration beside the values);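 active means mean inhibition over replicate wells above about 20%, limit read from the data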;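 further: 0% = compound-free wells with enzyme and 100% = wells lacking proteasome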
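Signal – fluorescence, ex 355 nm, em 460 nm · System – Proteasome-bound UCH37 · Input – 0.15 nM proteasome as dispensed · Timing – 30 min preincubation with enzyme, 25 min cleavage at room temperature · Read-out basis – percent inhibition of cleavage signal versus uninhibited and no-proteasome wells · Medium – Tris-HCl pH 7.4 with ATP-MgCl2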
Arrestin-AP2 inh: blocks beta-arrestin peptide binding to AP2 adaptin. FITC-arrestin peptide / GST-AP2 beads, flow cytometry; AP2 beta2 appendage carries R879A mutation. inhibition, % at 10 µM. 0.31% of 340,000 active;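 active means inhibition above a set limit, near 3 SD of compounds lacking own fluorescence, cut at about 54% in these data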;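 further: plate controls were DMSO wells for no effect and 5 µM unlabelled arrestin peptide for full effect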
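System: GST-AP2 R879A glutathione beads; medium: PBS, Tween 20 0.05%, BSA 0.1%; reagent: fluorescein-tagged arrestin peptide at 50 nM final; schedule: pre-incubation 12 min, peptide binding 1 h, room temperature; detection: flow cytometry, FL1 (488/535 nm); read-out: inhibition as reduced fluorescein signal on beads, percent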
APOBEC3G inh: inhibitors of human APOBEC3G DNA deaminase | recombinant A3G, ssDNA deamination FAM/TAMRA fluorescence | inhibition, % at 20 µM | 0.28% of 330,000 active;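 active means inhibition of at least 40% at 20 µM, with no more than 30% in the related APOBEC3A deaminase screen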;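 further: plate controls were DMSO wells with A3G for no effect and wells lacking A3G enzyme for full effect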
PolyA inh: inhibitors of polyadenylation in S. cerevisiae. 0.02% of 300,000 active. activity score, % at 12 µM. S. cerevisiae SKY197-pL101 polyadenylation reporter, beta-gal luminescence; efflux-impaired pdr1/pdr3 knockout yeast; score 100 = 6 SD above DMSO;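 active means lowest replicate activity score at least 50, where 100 means six control SD above control mean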;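 further: yeast exposed to compound for 9 h at 30 °C; higher score means more reporter readthrough which indicates perturbed polyadenylation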
AHR activator: activators of human aryl hydrocarbon receptor; P35869; activation, % at 5 µM; AHR-responsive luciferase reporter cells, luminescence; 2.5% of 320,000 active; AID 2796; in the data active means activation above about 47%;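 further: 0% = vehicle wells and 100% = reference agonist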
Target sequence (P35869 whole entry, looked up): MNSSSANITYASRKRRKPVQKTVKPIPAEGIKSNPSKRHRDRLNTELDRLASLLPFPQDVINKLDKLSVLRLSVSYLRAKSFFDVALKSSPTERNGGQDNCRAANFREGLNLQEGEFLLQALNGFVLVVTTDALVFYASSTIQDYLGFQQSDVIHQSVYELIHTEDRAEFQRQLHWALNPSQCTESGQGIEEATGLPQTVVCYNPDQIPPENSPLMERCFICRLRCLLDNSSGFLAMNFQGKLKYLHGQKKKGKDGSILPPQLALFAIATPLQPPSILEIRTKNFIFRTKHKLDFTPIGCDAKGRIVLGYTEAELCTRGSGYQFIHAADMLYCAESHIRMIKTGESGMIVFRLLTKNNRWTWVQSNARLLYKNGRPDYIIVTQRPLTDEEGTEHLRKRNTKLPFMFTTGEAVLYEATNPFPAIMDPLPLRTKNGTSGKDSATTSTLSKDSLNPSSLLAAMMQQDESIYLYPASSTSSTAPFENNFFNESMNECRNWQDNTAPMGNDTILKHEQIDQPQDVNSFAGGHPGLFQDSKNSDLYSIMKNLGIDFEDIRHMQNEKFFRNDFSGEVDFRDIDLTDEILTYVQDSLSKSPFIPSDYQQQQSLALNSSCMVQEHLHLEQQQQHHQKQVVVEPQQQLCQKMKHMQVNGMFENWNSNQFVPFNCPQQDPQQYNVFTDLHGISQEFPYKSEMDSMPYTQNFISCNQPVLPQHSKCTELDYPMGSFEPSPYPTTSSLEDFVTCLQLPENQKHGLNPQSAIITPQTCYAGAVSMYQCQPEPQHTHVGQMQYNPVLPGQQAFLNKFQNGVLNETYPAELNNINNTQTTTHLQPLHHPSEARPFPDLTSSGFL
A3A deaminase: inhibitors of human APOBEC3A DNA deaminase. 0.41% of 330,000 active. inhibition, % at 20 µM. recombinant A3A, FAM/TAMRA ssDNA deamination fluorescence;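 active means at least 40% inhibition at 20 µM here, with at most 30% in a related deaminase screen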;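 further: plate controls were A3A with DMSO for no effect and wells lacking A3A enzyme for full effect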
AHR act confirm: human AHR activation, confirmation. shares compounds with AHR activator. human cells, AHR-responsive luciferase reporter, luminescence. activation, % at 9 µM. 87% of 2,300 active. AID 2845; in the data active means activation above about 49%;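 further: HepG2 hepatoma cells carrying a DRE-driven firefly luciferase reporter; 0% = vehicle wells and 100% = reference agonist wells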
PXR act counter: PXR activation, counter-screen for AHR activators. activation, % at 11.6 µM. shares compounds with AHR activator. 88% of 2,300 active. cell-based PXR reporter, luciferase luminescence; in the data active means activation above about 11%;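 further: human hepatoma DPX-2 cells expressing full-length human PXR; 0% = DMSO and 100% = reference agonist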
Starred values were filed as active, the others as inactive; · = no result given.

SMILES	UCH37 inh	Arrestin-AP2 inh	APOBEC3G inh	PolyA inh	AHR activator	A3A deaminase	AHR act confirm	PXR act counter
O=C(Nc1ccccc1OCc1ccccc1)c1ccccc1Br	2	-2	-6	-20	103*	-4	105*	43*
COc1ccc(Cl)cc1C(=O)NNC(=O)c1[nH]c(C)c(C(C)=O)c1C	·	3	-3	·	81*	-1	96*	50*
COc1ccccc1C(=O)Nc1ccc2c(c1)OCCO2	4	1	-4	-2	1	-6	·	·
CCNc1c([N+](=O)[O-])c(=O)n(CC)c2ccccc12	5	-31	0	-1	2	2	·	·
CCCc1nc(NCc2ccncc2)c2nnn(Cc3ccccc3F)c2n1	-1	4	-9	-7	81*	-6	61*	116*
O=C(COC(=O)CC1CCCC1)Nc1cc2c(cc1Cl)C(=O)c1ccccc1C2=O	1	10	4	-2	117*	7	139*	16*
O=C(/C=C/c1ccc(Br)cc1)Nc1ccc(S(=O)(=O)Nc2ncccn2)cc1	-18	11	-16	-1	1	-4	·	·
COc1ccc(OC)c(C=NNC(=O)c2ccncc2)c1	4	·	·	·	·	·	·	·
COc1ccc(OC)c(C=NNC(=O)C(=O)N2CCCCCC2)c1	-22	·	·	·	·	·	·	·
Cc1cc(C)n(CCC(=O)NN=Cc2ccc(Cl)c([N+](=O)[O-])c2)n1	-2	·	·	·	·	·	·	·
O=C(NC(=S)Nc1cccc(F)c1)c1cccc([N+](=O)[O-])c1	·	22	-9	-11	96*	-4	40	30*
Cc1cc(C)c2cccc(NC(=S)NC(=O)c3ccccc3)c2n1	3	28	-5	6	45	6	·	·
O=C(Nc1cnc2ccccc2c1)c1cccnc1	2	-2	-6	23	37	-2	·	·
CCn1c(=O)c([N+](=O)[O-])c(NCCCn2ccnc2)c2ccccc21	7	17	2	-14	101*	4	93*	52*
CNC(=O)c1cccnc1Nc1cccc(C(F)(F)F)c1	1	-2	-7	-4	120*	-2	105*	15*
CCc1ccc2oc(-c3cccc(N)c3)nc2c1	-138	0	-6	12	83*	-3	90*	12*
Cc1cc(C)nc(N=C(NC(=O)C(C)(C)C)Nc2ccc(F)cc2)n1	3	·	·	·	·	·	·	·
C=CCn1c(NC(=O)c2ccc(C)cc2)nc2ccccc21	-66	-20	-4	4	99*	0	93*	29*
COc1cc(C(=O)ON=C2CCCc3c2ccc(OC)c3[N+](=O)[O-])cc(OC)c1OC	1	·	·	·	·	·	·	·
COc1cc(-c2ccc3sc(-c4ccsc4)c(C#CCO)c3c2)cc(OC)c1OC	-11	4	-9	·	80*	-1	61*	13*
Fc1ccc(Br)cc1/C=N/N1CCN(c2ccccc2)CC1	·	35	-6	-4	120*	-5	117*	18*
COc1cc(-c2csc(NC3CCCCC3)n2)cc(OC)c1OC	-2	-5	0	-18	81*	-1	50*	37*
Cc1ccc(Nc2nc(NCCCN3CCOCC3)nc(N)c2[N+](=O)[O-])cc1	·	3	-10	7	10	-2	·	·
S=c1nc2ccccc2c2nc(-c3ccccc3)[nH]n12	·	-11	-4	-20	106*	-2	129*	23*
Cn1cc(C(=O)Nc2ccc(Cl)cc2)c(C(F)(F)F)n1	1	-7	-5	-11	107*	-3	101*	27*
SMILES	UCH37 inh	Arrestin-AP2 inh	APOBEC3G inh	PolyA inh	AHR activator	A3A deaminase	AHR act confirm	PXR act counter
CN(C)N=C/C=C1\CCC/C(=C/c2cccs2)C1=O	4	·	·	·	·	·	·	·
Cc1ccccc1Cn1cc(NC(=O)c2cc(-c3cccs3)on2)cn1	-8	-4	2	15	14	3	·	·
COc1cccc(C(=O)Nc2cccc3ccccc23)c1OC	-2	2	-1	-16	117*	3	108*	44*
Cc1ccc(OCC(=O)NN=Cc2c(C)n(C)c3ccccc23)c([N+](=O)[O-])c1	3	·	·	·	·	·	·	·
COc1ccc(Cl)cc1C(=O)Nc1ccc2c(c1)OCO2	0	0	-5	-18	92*	-6	105*	81*
O=C(Nc1c(F)cccc1F)c1ccc(-n2cncn2)nc1	-1	20	-6	15	-2	-5	·	·
